Measurements published in ChEMBL document CHEMBL1177748, “Homo- and heptanor-sterols and tremulane sesquiterpenes from cultures of Phellinus igniarius” (2010).
The source made the active and inactive calls. No cut-off for these calls is given here.

Key:
Liver microsomes = assay: Antioxidant activity against Fe2+-cystine induced lipid peroxidation in rat liver microsomes at 10 uM; assay type: functional; details: Microsome
[1] = test system: Human immunodeficiency virus 1; assay: Antiviral activity against HIV1 assessed as inhibition of viral replication at 10 uM; assay type: functional, organism-based
Thoracic aorta = assay: Vasodilating activity in Langendorff-perfused Sprague-Dawley rat thoracic aorta assessed as relaxation of phenylephrine-induced vasoconstriction at 10 uM relative to untreated control; assay type: functional; design: scale not given: the % may be the effect or the level left
In short: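 Thoracic aortic rings were taken from Langendorff-perfused Sprague-Dawley rats weighing 200 ± 20 g. Rings were precontracted with phenylephrine, and isotonic tension was recorded. Compounds were tested at 10^-5 M. The relaxing rate was expressed as a percentage relative to the blank control.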

[2] = target: T1, Tyrosine-protein phosphatase non-receptor type 1 (Homo sapiens) (UniProt P18031); assay: Inhibition of PTB1B at 10 uM
T1 sequence (whole entry): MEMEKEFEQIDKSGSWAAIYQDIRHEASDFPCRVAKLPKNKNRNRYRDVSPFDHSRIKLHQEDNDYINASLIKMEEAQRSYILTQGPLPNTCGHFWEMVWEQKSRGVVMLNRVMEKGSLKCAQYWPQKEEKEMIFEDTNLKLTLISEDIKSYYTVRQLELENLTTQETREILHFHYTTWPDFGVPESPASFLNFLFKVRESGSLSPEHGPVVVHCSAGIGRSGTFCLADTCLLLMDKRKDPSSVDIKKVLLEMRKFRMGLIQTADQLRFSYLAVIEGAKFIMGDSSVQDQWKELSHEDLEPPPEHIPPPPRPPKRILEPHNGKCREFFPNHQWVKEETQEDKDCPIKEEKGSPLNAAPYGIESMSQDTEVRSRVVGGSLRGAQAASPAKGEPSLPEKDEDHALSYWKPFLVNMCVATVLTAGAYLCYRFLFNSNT

PC-12 = assay: Neuroprotective activity against glutamate-induced neurotoxicity in rat PC12 cells at 10 uM; assay type: functional, cell-based
Rattus norvegicus = species on record: Rattus norvegicus; assay: Inhibition of platelet-activating factor-induced beta-glucuronidase release in rat PMNC at 10 uM; assay type: functional

SMILES | inhibition [2] | inhibition (Liver microsomes) | inhibition [1] | Activity (Thoracic aorta) [%] | inhibition (PC-12) | inhibition (Rattus norvegicus)
C[C@H]1CCC2=C(COC2=O)[C@@]2(O)CC(C)(C)C[C@@H]12 | inactive | inactive | inactive | 46.6 | inactive | inactive
C[C@H]1CC[C@H](CO)[C@H](CO)C2=C[C@@](C)(CO)C[C@H]21 | inactive | inactive | inactive | 45.4 | inactive | inactive
COc1ccc(CCN(C)CCCC(C#N)(c2ccc(OC)c(OC)c2)C(C)C)cc1OC (stereo not given) [VERAPAMIL] | – | – | – | 83.3 | – | –

Second part, led by results:

inhibition [2] | SMILES | inhibition (Liver microsomes) | inhibition [1] | Activity (Thoracic aorta) [%] | inhibition (PC-12) | inhibition (Rattus norvegicus)
inactive | CC1(C)OCC2=CC[C@H]3C(C)(C)[C@@H](O)CC[C@]3(C)[C@H]2CO1 | inactive | inactive | 32.1 | inactive | inactive
inactive | C[C@H]1CC[C@H](CO)[C@H](CO)C2=C[C@](C)(CO)C[C@H]21 | inactive | inactive | 35.7 | inactive | inactive
